Test results taken from ChEMBL document CHEMBL5357047, “The development of thymol-isatin hybrids as broad-spectrum antibacterial agents with potent anti-MRSA activity” (RSC Med Chem, 2024).
pKi: −log10 of the molar value. In brackets after ≈: the same amount, converted by molar mass.

Experiments:
Klebsiella pneumoniae [1] = assay: Antibacterial activity against Klebsiella pneumoniae MTCC 109 assessed as inhibition of bacterial growth at 50 uM measured after 48 hrs by agar well diffusion method; assay type: functional; settings: read-out: IZ
Staphylococcus aureus [2] = assay: Bactericidal activity against Methicillin-resistant Staphylococcus aureus ATCC 33591 assessed as inhibition of bacterial growth measured after 48 hrs by agar plate method; assay type: functional
Procedure, shortened: (§1)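 MBC: aliquots from microdilution wells without colour change subcultured on drug-free Mueller Hinton agar, 48 h at 37 °C aerobically. MBC is the lowest concentration with no visible growth. Triplicate.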

Escherichia coli [3] = assay: Antibacterial activity against clinically isolated Escherichia coli RBRJ005 assessed as inhibition of bacterial growth at 50 uM measured after 48 hrs by agar well diffusion method; assay type: functional; settings: read-out: IZ
Staphylococcus aureus [4] = assay: Antibacterial activity against Methicillin-resistant Staphylococcus aureus ATCC 33591 assessed as inhibition of bacterial growth measured after 48 hrs by broth microdilution method; assay type: functional
Staphylococcus aureus [5] = assay: Antibacterial activity against Staphylococcus aureus MTCC 740 assessed as inhibition of bacterial growth measured after 48 hrs by broth microdilution method; assay type: functional
Klebsiella pneumoniae [6] = assay: Antibacterial activity against clinically isolated Klebsiella pneumoniae RBRJ019 assessed as inhibition of bacterial growth at 50 uM measured after 48 hrs by agar well diffusion method; assay type: functional; settings: read-out: IZ
Staphylococcus aureus [7] = assay: Antibacterial activity against clinically isolated Methicillin-resistant Staphylococcus aureus assessed as inhibition of bacterial growth measured after 48 hrs by broth microdilution method; assay type: functional
Staphylococcus aureus [8] = assay: Antibacterial activity against Staphylococcus aureus MTCC 740 assessed as inhibition of bacterial growth at 50 uM measured after 48 hrs by agar well diffusion method; assay type: functional; settings: read-out: IZ
Staphylococcus aureus [9] = assay: Antibacterial activity against Methicillin-resistant Staphylococcus aureus ATCC 33591 assessed as inhibition of bacterial growth at 50 uM measured after 48 hrs by agar well diffusion method; assay type: functional; settings: read-out: IZ
Procedure, shortened: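 Agar well diffusion on Mueller Hinton agar seeded with bacteria at 0.5 McFarland. […] Incubated 48 h at 37 °C aerobically; zone of inhibition diameter (mm) measured. Triplicate.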

Enterococcus faecalis [10] = assay: Antibacterial activity against Enterococcus faecalis MTCC 439 assessed as inhibition of bacterial growth at 50 uM measured after 48 hrs by agar well diffusion method; assay type: functional; settings: read-out: IZ
[11] = test system: Staphylococcus epidermidis; assay: Antibacterial activity against Staphylococcus epidermidis MTCC 435 assessed as inhibition of bacterial growth at 50 uM measured after 48 hrs by agar well diffusion method; assay type: functional; settings: read-out: IZ
Klebsiella pneumoniae [12] = assay: Antibacterial activity against clinically isolated Klebsiella pneumoniae RBRJ024 assessed as inhibition of bacterial growth at 50 uM measured after 48 hrs by agar well diffusion method; assay type: functional; settings: read-out: IZ
Staphylococcus aureus [13] = assay: Antibacterial activity against clinically isolated Methicillin-resistant Staphylococcus aureus assessed as inhibition of bacterial growth at 50 uM measured after 48 hrs by agar well diffusion method; assay type: functional; settings: read-out: IZ
Staphylococcus aureus [14] = assay: Bactericidal activity against Staphylococcus aureus MTCC 740 assessed as inhibition of bacterial growth measured after 48 hrs by agar plate method; assay type: functional; procedure, shortened: as §1
Enterococcus faecalis [15] = assay: Antibacterial activity against clinically isolated Enterococcus faecalis RBRJ015 assessed as inhibition of bacterial growth at 50 uM measured after 48 hrs by agar well diffusion method; assay type: functional; settings: read-out: IZ
Enterobacter cloacae = assay: Antibacterial activity against clinically isolated Enterobacter cloacae RBRJ017 assessed as inhibition of bacterial growth at 50 uM measured after 48 hrs by agar well diffusion method; assay type: functional; settings: read-out: IZ
Pseudomonas aeruginosa = assay: Antibacterial activity against Pseudomonas aeruginosa MTCC 424 assessed as inhibition of bacterial growth at 50 uM measured after 48 hrs by agar well diffusion method; assay type: functional; settings: read-out: IZ
Escherichia coli [16] = assay: Antibacterial activity against Escherichia coli MTCC 119 assessed as inhibition of bacterial growth at 50 uM measured after 48 hrs by agar well diffusion method; assay type: functional; settings: read-out: IZ
Escherichia coli [17] = assay: Antibacterial activity against clinically isolated Escherichia coli RBRJ013 assessed as inhibition of bacterial growth at 50 uM measured after 48 hrs by agar well diffusion method; assay type: functional; settings: read-out: IZ
Acinetobacter baumannii = assay: Antibacterial activity against clinically isolated Acinetobacter baumannii RBRJ027 assessed as inhibition of bacterial growth at 50 uM measured after 48 hrs by agar well diffusion method; assay type: functional; settings: read-out: IZ
Staphylococcus aureus [18] = assay: Antibacterial activity against clinically isolated Staphylococcus aureus RBRJ010 assessed as inhibition of bacterial growth at 50 uM measured after 48 hrs by agar well diffusion method; assay type: functional; settings: read-out: IZ
Staphylococcus aureus [19] = assay: Bactericidal activity against clinically isolated Methicillin-resistant Staphylococcus aureus assessed as inhibition of bacterial growth measured after 48 hrs by agar plate method; assay type: functional
[20] = target: T1, 4,4'-diapophytoene synthase (Staphylococcus aureus, UniProt A9JQL9); assay: Inhibition of Staphylococcus aureus CrtM
T1 sequence (A9JQL9 whole entry): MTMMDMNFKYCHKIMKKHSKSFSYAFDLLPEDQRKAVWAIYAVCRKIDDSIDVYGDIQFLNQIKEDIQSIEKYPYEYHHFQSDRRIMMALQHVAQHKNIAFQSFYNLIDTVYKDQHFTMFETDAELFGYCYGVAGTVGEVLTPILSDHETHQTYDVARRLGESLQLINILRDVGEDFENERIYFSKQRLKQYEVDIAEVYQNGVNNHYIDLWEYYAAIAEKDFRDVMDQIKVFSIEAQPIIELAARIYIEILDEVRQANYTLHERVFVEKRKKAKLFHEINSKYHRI

[21] = Selectivity index, ratio of IC50 for cytotoxicity against mouse L929 cells to MIC for antibacterial activity against clinically isolated Methicillin-resistant Staphylococcus aureus; assay type: toxicity, cell-based; settings: read-out: Selectivity Index
[22] = Cytotoxicity against mouse L929 cells assessed as reduction in cell viability measured after 72 hrs by MTT assay; assay type: toxicity, cell-based
Procedure, shortened: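 L929 cells (ATCC) grown in DMEM with 10% FBS and penicillin/streptomycin at 37 °C, 5% CO2; seeded at 5 × 10^3 cells per well and exposed to serial dilutions for 72 h, paclitaxel as positive control. MTT (5 mg mL−1), formazan dissolved in DMSO, absorbance at 490 nm; viability relative to control after blank subtraction; IC50 in μM.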

[23] = test system: Staphylococcus epidermidis; assay: Antibacterial activity against Staphylococcus epidermidis MTCC 435 assessed as inhibition of bacterial growth measured after 48 hrs by broth microdilution method; assay type: functional
Staphylococcus aureus [24] = assay: Bactericidal activity against clinically isolated Staphylococcus aureus RBRJ010 assessed as inhibition of bacterial growth measured after 48 hrs by agar plate method; assay type: functional
Procedure, shortened: (§2)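 MBC: 10 μL from wells showing no INT colour change after broth microdilution subcultured on drug-free Mueller Hinton agar, 48 h at 37 °C aerobically; lowest concentration with no visible growth taken as MBC (μM). Triplicate.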

Staphylococcus aureus [25] = assay: Antibacterial activity against clinically isolated Staphylococcus aureus RBRJ010 assessed as inhibition of bacterial growth measured after 48 hrs by broth microdilution method; assay type: functional
[26] = test system: Staphylococcus epidermidis; assay: Bactericidal activity against Staphylococcus epidermidis MTCC 435 assessed as inhibition of bacterial growth measured after 48 hrs by agar plate method; assay type: functional; procedure, shortened: as §2

| SMILES | zone of inhibition at 50 µM (Klebsiella pneumoniae [1]) | zone of inhibition at 50 µM (Escherichia coli [3]) | MIC (Staphylococcus aureus [5]) | zone of inhibition at 50 µM (Klebsiella pneumoniae [6]) | MIC (Staphylococcus aureus [7]) | zone of inhibition at 50 µM (Staphylococcus aureus [8]) | zone of inhibition at 50 µM (Staphylococcus aureus [9]) | zone of inhibition at 50 µM (Enterococcus faecalis [10]) | zone of inhibition at 50 µM [11] | zone of inhibition at 50 µM (Klebsiella pneumoniae [12]) | zone of inhibition at 50 µM (Staphylococcus aureus [13]) | MBC (Staphylococcus aureus [14]) | zone of inhibition at 50 µM (Enterococcus faecalis [15]) | zone of inhibition at 50 µM (Enterobacter cloacae) | zone of inhibition at 50 µM (Pseudomonas aeruginosa) | zone of inhibition at 50 µM (Escherichia coli [16]) | zone of inhibition at 50 µM (Escherichia coli [17]) | zone of inhibition at 50 µM (Acinetobacter baumannii) | zone of inhibition at 50 µM (Staphylococcus aureus [18]) | MBC (Staphylococcus aureus [19]) | further results |
| --- | --- | --- | --- | --- | --- | --- | --- | --- | --- | --- | --- | --- | --- | --- | --- | --- | --- | --- | --- | --- | --- |
| Cc1ccc(C(C)C)c(OCc2cn(CCCN3C(=O)C(=O)c4cc(Br)ccc43)nn2)c1 | 14.3 mm | 15.4 mm | 31.2 µM (≈ 15.5 µg/mL) | 13.2 mm | 31.2 µM (≈ 15.5 µg/mL) | 21.2 mm | 21.5 mm | 12.1 mm | 17.2 mm | 13.3 mm | 21.2 mm | 62.5 µM (≈ 31.1 µg/mL) | 12.2 mm | 14.2 mm | 11.4 mm | 14.1 mm | 15.5 mm | 11.2 mm | 19.3 mm | 62.5 µM (≈ 31.1 µg/mL) | MBC (Staphylococcus aureus [2]): 125 µM (≈ 62.2 µg/mL); MIC (Staphylococcus aureus [4]): 62.5 µM (≈ 31.1 µg/mL) |
| O=P(O)(O)C(CCCc1ccc(-c2ccccc2)cc1)S(=O)(=O)O (stereo unspecified) | – | – | – | – | – | – | – | – | – | – | – | – | – | – | – | – | – | – | – | – | pKi [20]: 8.22 |
| Cc1ccc(C(C)C)c(OCc2cn(CCN3C(=O)C(=O)c4ccccc43)nn2)c1 | 18.3 mm | 15.2 mm | 62.5 µM (≈ 25.3 µg/mL) | 16.4 mm | 62.5 µM (≈ 25.3 µg/mL) | 20.2 mm | 18.2 mm | 15.4 mm | 22.7 mm | 16.5 mm | 20.2 mm | 125 µM (≈ 50.6 µg/mL) | 18.3 mm | 16.5 mm | 18.2 mm | 18.6 mm | 14.4 mm | 13.3 mm | 22.2 mm | 125 µM (≈ 50.6 µg/mL) | selectivity ratio [21]: 4; IC50 at 72 h [22]: 250000 nM; MIC [23]: 15.6 µM (≈ 6.31 µg/mL); MBC (Staphylococcus aureus [24]): 31.2 µM (≈ 12.6 µg/mL); MIC (Staphylococcus aureus [25]): 15.6 µM (≈ 6.31 µg/mL); MBC [26]: 31.2 µM (≈ 12.6 µg/mL) |
| CC(=O)O[C@H]1C(=O)[C@@]2(C)[C@H]([C@H](OC(=O)c3ccccc3)[C@]3(O)C[C@H](OC(=O)[C@H](O)[C@@H](NC(=O)c4ccccc4)c4ccccc4)C(C)=C1C3(C)C)[C@]1(OC(C)=O)CO[C@@H]1C[C@@H]2O [PACLITAXEL] | – | – | – | – | – | – | – | – | – | – | – | – | – | – | – | – | – | – | – | – | IC50 at 72 h [22]: 62.5 nM |
| O=P(O)(O)C(CCCc1ccc(-c2ccc(Br)cc2)cc1)S(=O)(=O)O (stereo unspecified) | – | – | – | – | – | – | – | – | – | – | – | – | – | – | – | – | – | – | – | – | pKi [20]: 6.87 |
